Activity calls are given as the source filed them. The calls are words filed in the database; no cut-off is given here.
Experiments:
[1] = target: C-C chemokine receptor type 2 (Homo sapiens, UniProt P41597); experiment: Inhibition of human CCR2-mediated Erk phosphorylation
[2] = Clearance in chimpanzee at 1 mg/kg, iv; format: ADME, organism-based, Pan troglodytes; design: dose 1 mg/kg, route intravenous; conditions: in vivo
How it was run: (§1)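 Pharmacokinetics run in rats, dogs, cynomolgus monkeys and chimpanzees, with two animals per species for the iv arm and two per species for the oral arm. Parameters were derived per species and route: CL, Vss and T1/2 from iv dosing; Cmax, Tmax, AUC, T1/2 and F% from oral dosing. Values are reported as mean ± spread.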

[3] = target: T1, C-C chemokine receptor type 1 (Homo sapiens) (UniProt P32246); experiment: Inhibition of CCR1 at 1 uM
T1 sequence (whole entry): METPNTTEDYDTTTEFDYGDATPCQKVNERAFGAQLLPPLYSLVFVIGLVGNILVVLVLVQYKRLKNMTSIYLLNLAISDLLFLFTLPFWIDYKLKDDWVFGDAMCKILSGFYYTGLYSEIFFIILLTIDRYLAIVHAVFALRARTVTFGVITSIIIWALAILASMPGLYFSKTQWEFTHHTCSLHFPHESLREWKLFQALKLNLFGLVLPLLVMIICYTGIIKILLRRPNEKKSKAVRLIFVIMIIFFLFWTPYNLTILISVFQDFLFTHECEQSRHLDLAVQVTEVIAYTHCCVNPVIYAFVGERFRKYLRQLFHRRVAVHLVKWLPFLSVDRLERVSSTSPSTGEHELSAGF
How it was run: (§2)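 Cerep selectivity panel of over 50 ion channels, transporters, chemokine receptors and other GPCRs. Single test concentration of 1 μM, scored for significant inhibition.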

[4] = test system: Liver; experiment: Metabolic stability in human liver S9 fraction assessed as glutathione adduct formation in presence of glutathione and NADPH; format: ADME, subcellular
[5] = target: T2, C-X-C chemokine receptor type 3 (Homo sapiens) (UniProt P49682); experiment: Inhibition of CXCR3 at 1 uM; how it was run: as §2
T2 sequence (whole entry): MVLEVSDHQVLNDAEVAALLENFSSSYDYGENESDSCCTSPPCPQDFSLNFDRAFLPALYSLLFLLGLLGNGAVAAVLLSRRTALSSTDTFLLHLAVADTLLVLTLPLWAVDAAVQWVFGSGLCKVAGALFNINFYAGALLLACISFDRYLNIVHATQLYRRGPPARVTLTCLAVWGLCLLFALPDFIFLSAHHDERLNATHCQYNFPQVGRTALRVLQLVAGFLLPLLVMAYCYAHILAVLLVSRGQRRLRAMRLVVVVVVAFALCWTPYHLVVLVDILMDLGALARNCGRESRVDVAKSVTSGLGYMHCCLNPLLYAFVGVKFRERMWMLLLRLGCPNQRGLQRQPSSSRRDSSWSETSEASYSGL

[6] = Half life in cynomolgus monkey at 30 mg/kg, po; format: ADME, organism-based, Macaca fascicularis; design: dose 30 mg/kg, route oral; conditions: in vivo; how it was run: as §1
[7] = Cmax in cynomolgus monkey at 30 mg/kg, po; format: ADME, organism-based, Macaca fascicularis; design: dose 30 mg/kg, route oral; conditions: in vivo; how it was run: as §1
[8] = AUC in dog at 30 mg/kg, po; format: ADME, organism-based, Canis lupus familiaris; design: dose 30 mg/kg, route oral; conditions: plasma; how it was run: as §1
[9] = test system: Mus musculus; experiment: Dose normalized AUC in mouse at 10 mg/kg, po; format: ADME, organism-based; design: dose 10 mg/kg, route oral; conditions: in vivo
How it was run: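 Mouse oral PK screen by cassette dosing at 10 mg/kg, three animals per cassette. AUC is dose-normalized.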

[10] = Tmax in chimpanzee at 4 mg/kg, po; format: ADME, organism-based, Pan troglodytes; design: dose 4 mg/kg, route oral; conditions: in vivo; how it was run: as §1

C-C chemokine receptor type 2, sequence (P41597 whole entry): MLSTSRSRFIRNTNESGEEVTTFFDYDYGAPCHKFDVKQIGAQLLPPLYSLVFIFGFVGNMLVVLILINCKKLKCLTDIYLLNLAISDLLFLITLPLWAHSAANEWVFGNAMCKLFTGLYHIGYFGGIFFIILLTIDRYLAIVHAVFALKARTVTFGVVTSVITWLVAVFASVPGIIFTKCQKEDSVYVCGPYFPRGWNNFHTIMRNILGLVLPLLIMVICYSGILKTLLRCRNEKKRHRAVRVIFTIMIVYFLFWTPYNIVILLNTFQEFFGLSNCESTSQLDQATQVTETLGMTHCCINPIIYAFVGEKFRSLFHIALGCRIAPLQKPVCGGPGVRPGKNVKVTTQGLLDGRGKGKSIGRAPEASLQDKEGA

IC50 [1]: 2.6 nM | clearance [2]: 0.35 L/h/kg | inhibition [3]: inactive | Stability [4]: Stable | inhibition [5]: inactive | half-life [6]: 5.1 h | Cmax [7]: 2.63 µM | AUC [8]: 33.3 µM·h | AUC/dose [9]: 617 nM·h | Tmax [10]: 2 h
SMILES: COc1ccc([C@]2(O)CC[C@H](N3CC[C@@H](NC(=O)CNC(=O)c4cccc(C(F)(F)F)c4)C3)CC2)cn1.CS(=O)(=O)O

From ChEMBL document CHEMBL1949557, “Discovery of INCB3284, a Potent, Selective, and Orally Bioavailable hCCR2 Antagonist” (ACS Med Chem Lett, 2011)
